Published values gathered from unrelated publications.
Each line is one published result; the experiments were not run side by side.
Target: Insulin receptor (INSR, Homo sapiens, UniProt P06213)

The inhibition of `C[C@H](C(=O)N[C@H]1COc2ccccc2[C@@H]1S(C)(=O)=O)c1ccc(F)cc1` is reported as -14% (enzyme activity, inhibitor; 10 µM).
`Cc1ncc(C)n2nc(/C=C/c3nc(N4CCCC4)cc(N4CCOCC4)n3)nc12` has an inhibition of 37% (enzyme activity, inhibitor; 10 µM).
For `c1ccc(C(NCCNC(c2ccccc2)c2ccccc2)c2ccccc2)cc1`, the inhibition was -6% (enzyme activity, inhibitor; 10 µM).
`Nc1ncc(-c2nc(N3CCOCC3)nc(N3CCOCC3)n2)c(C(F)F)n1` has a remaining binding of 50% (cell-free assay, competition with immobilised ligand; 10 µM).
`Cc1nn(C)cc1-c1nc2c(N3CCN(Cc4ccc(Cl)cc4)CC3)c(Cl)cnc2[nH]1` gave a remaining binding of 100% (binding, competition with immobilised ligand; 1 µM).
With `O=C(Nc1cccnn1)N1CCN([C@@H]2CCOc3cc(C(F)(F)F)ccc32)CC1` the inhibition was 14% (enzyme activity, inhibitor; 20 µM).
`Cn1cncc1[C@@](O)(COc1ccc(C#N)cc1-c1ccc(OC(F)(F)F)cc1)c1ccc(C#N)cc1` has a remaining binding of 84% (cell-free assay, competition with immobilised ligand; 1 µM).
`O=c1[nH]c2ccccc2n1C1CCN(Cc2ccc(-c3[nH]c4cc5ncnc5cc4nc3-c3ccccc3)cc2)CC1` has a remaining signal of 102% (cell-free assay; 0.5 µM).
`COc1ncccc1-c1cnn2ccc(N3CCN(C(=O)OC(C)C)CC3)nc12` has a remaining binding of 95% (binding, competition with immobilised ligand; 1 µM).
`Cn1cc(-c2cc(F)cc(N3CCn4c(cc5c4CCCC5)C3=O)c2CO)cc(Nc2ccc(N3CCN(C4COC4)CC3)cn2)c1=O` has an inhibition of 8% (enzyme activity, inhibitor; 0.1 µM).
`C#Cc1n[nH]c2c(-c3cn([C@@H](C)c4ccccc4)c(=O)[nH]c3=O)cc(F)cc12` has an inhibition of 7.7% (enzyme activity, inhibitor; 0.1 µM).
`N#CC1(c2ccccn2)CCN(Cc2cc(C(=O)O)c(=O)n3ccccc23)CC1` gave a remaining binding of 74% (cell-free assay, competition with immobilised ligand; 1 µM).
`Cn1cc(-c2cccc(N3CCc4c(sc5c4CC(C)(C)C5)C3=O)c2CO)cc(Nc2ccncn2)c1=O` gave an inhibition of 6% (enzyme activity, inhibitor; 1 µM).
The inhibition of `C#Cc1n[nH]c2c(-c3cn([C@@H](C)c4ccccn4)c(=O)[nH]c3=O)cc(F)cc12` is reported as 9% (enzyme activity, inhibitor; 0.1 µM).
`CC(C)(C)c1cc(C=C(C#N)C#N)cc(Br)c1O` gave a remaining activity of 105% (enzyme activity, inhibitor; 0.5 µM).
